# Screening data (PubChem)
# A selection: hits, their analogues and other compounds. The true share with any hit is near 0.72%.
# hIAP activ: human IAP activation | purified human IAP, CDP-Star luminescence, 30 min; hits give high values; 1 = vehicle-only enzyme, 0 = enzyme-free background | activation factor at 10 µM | 330,000 tested, 0.16% active | AID 2524;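 active = activation factor of the enzyme at least 2-fold when tested at 20 µM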
# Target sequence (P09923 whole entry, looked up): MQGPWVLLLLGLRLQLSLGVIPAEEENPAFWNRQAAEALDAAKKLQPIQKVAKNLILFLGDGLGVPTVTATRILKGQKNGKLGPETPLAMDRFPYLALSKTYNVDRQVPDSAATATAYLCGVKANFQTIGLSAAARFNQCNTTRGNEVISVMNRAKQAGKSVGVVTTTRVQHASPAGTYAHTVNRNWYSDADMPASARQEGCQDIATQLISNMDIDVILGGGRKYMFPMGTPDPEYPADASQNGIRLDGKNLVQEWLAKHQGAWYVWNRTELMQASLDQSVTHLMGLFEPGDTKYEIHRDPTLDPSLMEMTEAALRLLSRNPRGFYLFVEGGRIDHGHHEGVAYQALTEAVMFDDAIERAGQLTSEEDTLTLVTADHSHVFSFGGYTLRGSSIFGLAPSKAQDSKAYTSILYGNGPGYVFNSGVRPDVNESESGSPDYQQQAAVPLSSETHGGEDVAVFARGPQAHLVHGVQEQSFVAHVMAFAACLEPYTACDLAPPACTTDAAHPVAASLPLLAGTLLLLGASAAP
# bIAP act: increases bovine intestinal alkaline phosphatase activity | purified bovine IAP, CDP-star luminescence, 30 min; hits give high values; fold of DMSO-control signal, blank-subtracted | activation factor at 20 µM | 200,000 tested, 0.17% active | AID 1016;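 active = activation factor of 2 or more at 20 µM, a signal rise over negative controls twice the positive control's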
# mIAP act: increases mouse intestinal alkaline phosphatase activity. muIAP, CDP-Star luminescence, 30 min; hits give high values; 1 = vehicle-only enzyme signal, 0 = enzyme-free wells. activation factor at 10 µM. 330,000 tested, 0.24% active. AID 2805;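 active = activation factor of at least 2 at 20 µM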
#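 System: mouse IAP enzyme. Reagent: CDP-Star chemiluminescent phosphatase substrate. Benchmarks: DMSO wells, no-enzyme wells. Times: 30 min enzyme-substrate-compound incubation at room temperature. Detection: luminescence from enzymatic CDP-Star hydrolysis. Doses: test compounds delivered from DMSO solution.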
# mIAP block: blocks mouse intestinal alkaline phosphatase; inhibition, % at 10 µM; AID 2806; 330,000 tested, 0.2% active; purified mouse IAP, CDP-Star luminescence, 30 min;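 active = inhibition of at least 40% at 10 µM in the primary screen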;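 note: plate controls were DMSO with enzyme for no effect and no enzyme wells for full effect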
# hIAP inh: blocks human intestinal alkaline phosphatase; inhibition, % at 10 µM; P09923; purified IAP, CDP-Star luminescence, 30 min; 330,000 tested, 0.12% active;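 active = inhibition reaching a set limit with compound at 10 µM in the primary screen, cut at about 35% in these data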;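 note: plate controls were DMSO wells with enzyme for no effect and no-enzyme buffer wells for full effect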
# bIAP inh: intestinal alkaline phosphatase (bovine) inhibition. AID 1019. inhibition, % at 20 µM. purified bovine IAP, CDP-star luminescence, 30 min. 190,000 tested, under 10 active;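 active = over 50% inhibition of intestinal alkaline phosphatase at 20 µM in the single-dose screen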
#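 System: Purified bovine intestinal alkaline phosphatase (IAP) enzyme | Input: IAP diluted 1/65,000,000 in the well | Also added: CDP-star chemiluminescent phosphatase substrate, 30 µM final | Dosing: 20 µM single dose | Times: Enzyme reaction for 30 min at room temperature | Detection: Luminescence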
# mIAP inh confirm: mouse IAP inhibition confirmation. shares compounds with mIAP block. purified mouse IAP, CDP-Star luminescence, 30 min. inhibition, % at 10 µM. 11,000 tested, 4.7% active;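 active = inhibition of at least 40% at 10 µM in either of the two replicates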;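 note: plate controls were DMSO wells with enzyme for no effect and buffer wells lacking enzyme for full effect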
# * hit, by the source's call; i = inactive; nt = no result shown.
SMILES,hIAP activ,bIAP act,mIAP act,mIAP block,hIAP inh,bIAP inh,mIAP inh confirm
O=C(Cn1c(CO)nc2ccccc21)Nc1ccccc1Cl,0.98,0.9,1,-1,2,5,nt
C[C@H](NC(=O)NCc1ccc(F)cc1)C(=O)O,1,0.9,0.95,5,-1,8,nt
CCOC(=O)C1=C(N)n2c(s/c(=C/c3ccco3)c2=O)=C(C(=O)OC)C1c1ccco1 (stereo not given),nt,0.7,nt,nt,nt,29,nt
C[C@H](CO)N1C[C@H](C)[C@@H](CN(C)S(=O)(=O)c2cccs2)Oc2ccc(NC(=O)Nc3ccccc3)cc2C1=O,1,nt,3.2*,-221,-1,nt,-152
COc1cc(NC(=O)c2cc(-c3ccccc3Cl)on2)cc(OC)c1OC,0.89,nt,0.96,4,11,nt,nt
CC(=O)c1cnc2c(-c3ccccc3)c(-c3ccccc3)nn2c1C,0.68,nt,0.97,3,32,nt,nt
CC(NC(=S)Nc1ccc(S(=O)(=O)N2CCOCC2)cc1)C1CC2CCC1C2 (stereo not given),1.5,1.1,4*,-302,-45,-10,-145
O=C(CNC(=S)N(CCCN1CCOCC1)Cc1cccs1)NCCN1CCOCC1,0.93,0.9,1,-2,7,15,nt
CC(C)C[C@@H]1NC(=O)[C@H](Cc2ccc(O)cc2)NC(=O)[C@H](CCC(N)=O)NC(=O)c2cc([N+](=O)[O-])cc(I)c2NCC[C@@H](C(N)=O)NC1=O,1.1,1,1,-1,-13,5,nt
CCc1ccc(NC(=O)NCC2CCN(Cc3cccc(Cl)c3)CC2)cc1,1.5,nt,3.1*,-209,-54,nt,-120
O=C(CNc1cccc2ccccc12)N/N=C/C=C/c1ccco1,0.9,0.9,0.39,61*,10,14,59*
Cc1ccc(S(=O)(=O)N(C)C)cc1NC(=S)NC12CC3CC(CC(C3)C1)C2,nt,0.3,nt,nt,nt,nt,nt
Cc1cc(Cl)ccc1NC(=S)NCCC(c1ccccc1)c1ccccc1,1.1,1.4,3.7*,-266,-9,-39,-105
O=C(Nc1ccccc1C(=O)Nc1nnc(C(F)(F)F)s1)c1ccccc1Cl,0.94,nt,0.94,6,6,nt,nt
Cc1ccc(C(=O)NNC(=S)NC(=O)c2ccccc2)cc1,0.94,nt,0.93,7,6,nt,nt
COc1ccc(-c2c(-c3ccccc3OC)oc3ccccc23)cn1,0.89,nt,0.89,11,11,nt,nt
O=C(c1c(O)cc(O)cc1O)C1c2c(cc(O)c3c2O[C@H](c2ccc(O)cc2)[C@@H](O)C3)OC1c1ccc(O)cc1 (stereo not given in full),0.92,nt,0.41,58*,8,nt,47*
CCCCCCn1ccc(=N)cc1,1.1,0.9,1,-1,-15,11,nt
COc1ccc(CN(C(=O)Cn2nnc(-c3ccc(C)o3)n2)C(C(=O)NCC2CCCO2)c2ccco2)cc1 (stereo not given),1.1,1,0.93,7,-10,3,nt
CC(C)(C)OC(=O)N1CCC(NC(=O)c2[nH]cnc2C(=O)Nc2ccc(Cl)cc2)CC1,1.6,nt,0.97,3,-65,nt,nt
Cc1cc(/C=C2\SC(=S)NC2=O)c(C)n1-c1cccc(O)c1,0.88,nt,0.24,76*,12,nt,75*
COc1ccc(OC)c(S(=O)(=O)Nc2ccc(O)c(Sc3ncn[nH]3)c2)c1,0.83,0.9,0.5,50*,17,13,52*
CC1CC(=O)c2c(cc3c(-c4c(O)cc(O)c5c(O)c6c(cc45)OC(C)CC6=O)c(O)cc(O)c3c2O)O1 (stereo not given),0.89,0.7,0.58,42*,12,29,68*
Cc1csc(NC(=O)CSc2nncn2C)n1,1.1,1,1.1,-8,-15,5,nt
COCCOCCn1c(/C=C/c2ccccc2)nc2ccccc21,0.91,0.9,1,0,9,6,nt
SMILES,hIAP activ,bIAP act,mIAP act,mIAP block,hIAP inh,bIAP inh,mIAP inh confirm
O=C(Nc1cccc(F)c1)Nc1cccc(Cl)c1,1.1,nt,3.6*,-259,-14,nt,-111
COc1ccccc1-c1nc(SCC(=O)N2CCC(C(N)=O)CC2)n[nH]1,1,nt,1.1,-6,-2,nt,nt
N#C/C(=C\c1ccc(O)c(O)c1)C(=O)Nc1cccc2ncccc12,0.68,nt,0.34,66*,32,nt,76*
O=C1CC(c2ccccc2)c2c(O)cc(O)cc2O1 (stereo not given),0.94,0.9,1,-3,6,14,nt
O=C(O)C1Nc2c(O)cc(Cl)c([N+](=O)[O-])c2C2C=CCC12 (stereo not given),1.1,0.8,0.25,75*,-10,17,79*
CC(/C=N/n1c(-c2ccco2)n[nH]c1=S)=C\c1ccco1,0.93,0.8,0.5,50*,7,18,52*
COc1ccc(-n2c(SCC(=O)Nc3cccc(S(N)(=O)=O)c3)nc3ccccc3c2=O)cc1OC,1.2,nt,1,-4,-18,nt,nt
COc1ccc(OC)c(NC(=O)CSc2nc(N3CCOCC3)nc(N3CCOCC3)n2)c1,1,nt,1,-1,-4,nt,nt
O=C(NN1C(=O)/C(=C/C=C/c2ccccc2)SC1=S)c1ccncc1,0.97,1.1,0.8,20,3,-7,nt
COc1ccc(Br)cc1/C=c1\sc2nc(-c3ccco3)nn2c1=O,1,0.9,0.4,60*,-3,5,70*
Cc1nn(-c2ccc(Cl)cc2)c(=O)c2c(C)noc12,1.6,nt,1.1,-11,-55,nt,nt
CSc1ccc(CNC(=O)CCn2ccc3cc(S(=O)(=O)N4CCCC4)ccc32)cc1,1.3,nt,0.99,1,-28,nt,nt
Cc1cccnc1Nc1nc(-c2ccc(O)c(O)c2)cs1,0.92,0.6,0.46,54*,8,44,68*
O=C(Nc1ccccc1)NC1CC2CCC(C1)N2Cc1nnnn1Cc1ccc2c(c1)OCO2 (stereo not given),1.2,1.8,2.5*,-149,-17,-85,-123
O=C(NNC(=O)c1cc2cc(Br)ccc2oc1=O)c1ccc(O)cc1O,1.1,0.7,0.23,77*,-5,31,82*
Cc1cccc2sc(NNC(=O)c3cc(=O)c4ccccc4o3)nc12,2,1.1,0.69,31,-95,-14,nt
CC(=O)c1cccc(CN2CCC(C(=O)Nc3cccc(-c4ccn[nH]4)c3)CC2)c1,1,nt,1.2,-19,-4,nt,nt
CN1C(=O)CSc2ccc(NC(=O)NCCC3=CCCCC3)cc21,2,0.9,3.8*,-279,-96,12,-122
NS(=O)(=O)c1ccc(N=Nc2c(=O)[nH]n3c(=O)c4c([nH]c23)CCCC4)cc1,1.7,0.5,0.52,48*,-66,nt,63*
O=C(N/N=C/c1ccco1)c1cccc(S(=O)(=O)Nc2ccccc2Cl)c1,0.9,0.7,0.47,54*,10,27,61*
CC(C)Cn1c(=O)[nH]c(=O)c2c(C(F)(F)F)cc(-c3ccccc3)nc21,1.1,nt,1.1,-5,-12,nt,nt
Nc1nc(-c2ccccn2)nc(N)c1Cc1ccc(Cl)cc1Cl,1.1,1.2,0.86,14,-6,-23,nt
